Measurements reported in article PMC9073098 (RSC Advances, 2019).

Experiment: Absorption and fluorescence measurements
Assay type: physicochemical
Details: for Absorption maximum λmaxAb / Fluorescence quantum yield ΦF: CM : ACN (4 : 1, v/v); for Absorption maximum λmaxAb: RPMI 1640 cell medium pH 7.5, 25 °C, c = 0.6 μM; for Fluorescence quantum yield ΦF: cell medium pH 7.5, 25 °C, average of three measurements; for Extinction coefficient ε: PB : ACN (4 : 1, v/v), 10 mM phosphate buffer pH 7.5, 25 °C
How it was run: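 UV-Vis absorption and corrected fluorescence spectra at 25 °C in 1 cm quartz cells, ~0.5–0.6 μM dye in 10 mM phosphate buffer pH 7.5 or RPMI 1640 medium pH 7.5 (serum containing acetylcholinesterase). Excitation 532 and 710 nm. ΦF relative to ICG in methanol (0.044) and Cy3 in PBS (0.04), absorbance 0.04–0.06 at excitation. Three independent measurements averaged, reproducibility within 5%.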

| SMILES | Absorption maximum λmaxAb [nm] | Fluorescence quantum yield ΦF [%] | Extinction coefficient ε |
| --- | --- | --- | --- |
| CN1C(=CC=C2CCCC(=CC=C3N(CCCCCC(=O)O)c4ccccc4C3(C)C)C2=O)C(C)(C)c2ccccc21 [RD, 6-(3,3-Dimethyl-2-(2-(2-oxo-3-(2-(1,3,3-trimethylindolin-2-ylidene)ethylidene)cyclohexylidene)ethylidene)indolin-1-yl)hexanoic acid] | 526 | 2.6 ± 0.1 | 57 000 M^−1 × cm^−1 |
| C[N+]1=C(C=CC2=C(OC(=O)CCCc3ccc(N(CCCl)CCCl)cc3)C(=CC=C3N(CCCCCC(=O)O)c4ccccc4C3(C)C)CCC2)C(C)(C)c2ccccc21 [IRD-CLB, 2-(2-(2-((4-(4-(bis(2-chloroethyl)amino)phenyl)butanoyl)oxy)-3-(2-(1-(5-carboxypentyl)-3,3-dimethylindolin-2-ylidene)ethylidene)cyclohex-1-en-1-yl)vinyl)-1,3,3-trimethyl-3H-indol-1-ium] | 785 | 6.3 ± 0.5 | 160 000 M^−1 × cm^−1 |
